Measurements reported in ChEMBL document CHEMBL5390324, “Synthesis of 9-Cinnamyl-9H-purine Derivatives as Novel TLR4/MyD88/NF-κB Pathway Inhibitors for Anti-inflammatory Effects” (ACS Med Chem Lett, 2023).
Calls of active or inactive are those of the source. The rule behind the calls is not given here.

Columns and labels:
RAW264.7 [1] = test: Antiinflammatory activity in mouse RAW264.7 cells assessed as inhibition of LPS-stimulated nitric oxide production at 10 uM preincubated for 2 hrs followed by LPS stimulation for 24 hrs by Griess reagent based assay relative to control; assay type: functional; details: time 26 hrs
Outline: (§1)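 RAW264.7 cells pretreated 2 h with compound, then LPS (500 ng/mL) 24 h. Nitrite in culture supernatant measured with Griess reagent (1% sulfanilamide in 5% H3PO4, 0.1% N-(1-naphthyl)ethylenediamine dihydrochloride). Inhibition % as mean ± SEM of triplicates; negative values denote enhancement of NO.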

RAW264.7 [2] = test: Antiinflammatory activity in mouse RAW264.7 cells assessed as inhibition of LPS-stimulated nitric oxide production at 20 uM preincubated for 2 hrs followed by LPS stimulation for 24 hrs by Griess reagent based assay relative to control; assay type: functional; details: time 26 hrs; outline: as §1
RAW264.7 [3] = test: Antiinflammatory activity in mouse RAW264.7 cells assessed as inhibition of nitric oxide production incubated for 2 hrs by Griess reagent based assay; assay type: functional, cell-based; outline: as §1
RAW264.7 [4] = test: Antiinflammatory activity in mouse RAW264.7 cells assessed as inhibition of LPS-stimulated nitric oxide production preincubated for 2 hrs followed by LPS stimulation for 24 hrs by Griess reagent based assay; assay type: functional, cell-based; details: for inhibition: time 26.0 hrs; outline: as §1
RAW264.7 [5] = test: Cytotoxicity against mouse RAW264.7 cells at 3 to 30 uM by MTS assay; assay type: toxicity, cell-based; details: raw264.7, 30 µM, dose 3-30 µM
Outline: (§2)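 MTS viability assay in RAW264.7 and 293T cells at 3, 10 and 30 μM.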

HEK-293T [6] = test: Cytotoxicity against HEK293T cells at 3 to 30 uM by MTS assay; assay type: toxicity, cell-based; details: human, dose 3-30 µM; outline: as §2
RAW264.7 [7] = test: Antiinflammatory activity in LPS-stimulated mouse RAW264.7 cells assessed as inhibition in IL-1beta level at 3 to 30 uM preincubated for 2 hrs followed by LPS stimulation for 24 hrs by ELISA; assay type: functional, cell-based; details: dose 3-30 µM, time 26.0 hrs
Outline: (§3)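 RAW264.7 macrophages pretreated 2 h with compound, or Bay11-7082 as positive control, then LPS (500 ng/mL) for 24 h. IL-6, IL-1β and TNF-α in supernatants quantified by ELISA. Mean ± SEM.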

Mus musculus [8] = organism: Mus musculus; test: Antiinflammatory activity in DNCB-stimulated atopic dermatitis BALB/c mouse model assessed as reduction in ear swelling at 0.5 % pretreated for 30 mins followed by DNCB re-treatment measured after 3 hrs; assay type: functional, organism-based; details: time 3.5 hrs
Outline: (§4)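 DNCB-induced atopic dermatitis model in mouse ears, lesions peaking day 7 after sensitization; test agent applied at 0.5%. Ear thickness measured daily with a digimatic micrometer; ear lesions photographed. Ear specimens H&E-stained and examined microscopically for epidermal and dermal thickness and inflammatory cell infiltration. Mean ± SEM.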

RAW264.7 [9] = test: Antiinflammatory activity in mouse RAW264.7 cells assessed as inhibition of NF-kappaB translocation from cytosol to nucleus at 30 uM preincubated for 2 hrs followed by LPS stimulation for 2 hrs by immunofluorescence staining analysis; assay type: functional, cell-based; details: time 4.0 hrs
Outline: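 RAW264.7 cells in glass chamber wells overnight, treated 2 h with compound (30 μM) or Bay (20 μM), then LPS for 2 h. Immunostained for NF-κB p65 with Alexa Fluor 488 secondary; nuclei counterstained with DAPI in antifade medium; fluorescence imaging.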

RAW264.7 [10] = test: Antiinflammatory activity in LPS-stimulated mouse RAW264.7 cells assessed as reduction in COX-2 level at 10 to 30 uM preincubated for 2 hrs followed by LPS stimulation for 20 hrs by Western blot analysis; assay type: functional, cell-based; details: dose 10-30 µM, time 22.0 hrs
Outline: (§5)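 RAW264.7 cells pretreated 2 h with compound, then LPS (200 ng/mL) for 20 h. iNOS and COX-2 protein assessed by Western blot.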

Mus musculus [11] = organism: Mus musculus; test: Antiinflammatory activity in DNCB-stimulated atopic dermatitis BALB/c mouse model assessed as reduction in epidermal thickness of ear at 0.5 % pretreated for 30 mins followed by DNCB re-treatment measured after 3 hrs by H and E staining based microscopic analysis; assay type: functional, organism-based; details: time 3.5 hrs; outline: as §4
Mus musculus [12] = organism: Mus musculus; test: Antiinflammatory activity in DNCB-stimulated atopic dermatitis BALB/c mouse model assessed as reduction in skin lesion at 0.5 % pretreated for 30 mins followed by DNCB re-treatment measured after 3 hrs; assay type: functional, organism-based; details: time 3.5 hrs; outline: as §4
Mus musculus [13] = organism: Mus musculus; test: Antiinflammatory activity in DNCB-stimulated atopic dermatitis BALB/c mouse model assessed as reduction in dermal thickness of ear at 0.5 % pretreated for 30 mins followed by DNCB re-treatment measured after 3 hrs by H and E staining based microscopic analysis; assay type: functional, organism-based; details: time 3.5 hrs; outline: as §4
HEK-293T [14] = test: Antiinflammatory activity in HEK293T cells transfected with NF-kappaB (unknown origin) assessed as inhibition in NF-kB transcription at 3 to 30 uM preincubated for 2 hrs followed by PMA stimulation for 24 hrs by SEAP reporter gene based Quanti-blue assay; assay type: functional, cell-based; details: Homo sapiens, dose 3-30 µM, time 26.0 hrs
Outline: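 293T cells on poly-D-lysine-coated wells transfected overnight with pNF-κB-SEAP. Treated with compound for 2 h, then PMA (50 ng/mL) for 24 h. Bay 11-7082 (20 μM) served as NF-κB inhibitor control. SEAP activity read with QUANTI-Blue. Mean ± SEM.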

[15] = biological target: TLR4-MyD88 (Mus musculus) (UniProt Q9QUK6+P22366); test: Inhibition of TLR4-MyD88 interaction in mouse RAW264.7 cells at 30 uM preincubated for 2 hrs followed by LPS stimulation for 24 hrs by co-immunoprecipitation analysis; assay type: cell-based; details: time 26.0 hrs
Outline: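 RAW264.7 cells treated with compound at 30 μM for 2 h, then LPS (500 ng/mL) for 24 h. Lysates immunoprecipitated with MyD88- or TLR4-specific antibodies on protein A/G agarose beads; immunocomplexes probed by Western blot for TLR4 or MyD88.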

Mus musculus [16] = organism: Mus musculus; test: Antiinflammatory activity in DNCB-stimulated atopic dermatitis BALB/c mouse model assessed as reduction in infiltration of inflammatory cells of ear at 0.5 % pretreated for 30 mins followed by DNCB re-treatment measured after 3 hrs by H and E staining based microscopic analysis; assay type: functional, organism-based; details: time 3.5 hrs; outline: as §4
RAW264.7 [17] = test: Antiinflammatory activity in LPS-stimulated mouse RAW264.7 cells assessed as inhibition in TNF-alpha level at 3 to 30 uM preincubated for 2 hrs followed by LPS stimulation for 24 hrs by ELISA; assay type: functional, cell-based; details: dose 3-30 µM, time 26.0 hrs; outline: as §3
RAW264.7 [18] = test: Antiinflammatory activity in LPS-stimulated mouse RAW264.7 cells assessed as reduction in iNOS level at 10 to 30 uM preincubated for 2 hrs followed by LPS stimulation for 20 hrs by Western blot analysis; assay type: functional, cell-based; details: dose 10-30 µM, time 22.0 hrs; outline: as §5
RAW264.7 [19] = test: Antiinflammatory activity in LPS-stimulated mouse RAW264.7 cells assessed as inhibition in IL-6 level at 3 to 30 uM preincubated for 2 hrs followed by LPS stimulation for 24 hrs by ELISA; assay type: functional, cell-based; details: dose 3-30 µM, time 26.0 hrs; outline: as §3

TLR4-MyD88 (Mus musculus), sequence (P22366 whole entry, looked up): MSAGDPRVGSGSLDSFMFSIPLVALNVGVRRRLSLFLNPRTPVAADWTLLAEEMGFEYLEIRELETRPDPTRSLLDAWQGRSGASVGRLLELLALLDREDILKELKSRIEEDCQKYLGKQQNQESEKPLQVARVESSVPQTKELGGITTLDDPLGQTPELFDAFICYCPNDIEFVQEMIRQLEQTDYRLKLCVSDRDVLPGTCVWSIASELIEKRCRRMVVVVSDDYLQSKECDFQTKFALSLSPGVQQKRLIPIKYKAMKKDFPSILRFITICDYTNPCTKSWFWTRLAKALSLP
TLR4-MyD88 (Mus musculus), sequence (Q9QUK6 whole entry, looked up): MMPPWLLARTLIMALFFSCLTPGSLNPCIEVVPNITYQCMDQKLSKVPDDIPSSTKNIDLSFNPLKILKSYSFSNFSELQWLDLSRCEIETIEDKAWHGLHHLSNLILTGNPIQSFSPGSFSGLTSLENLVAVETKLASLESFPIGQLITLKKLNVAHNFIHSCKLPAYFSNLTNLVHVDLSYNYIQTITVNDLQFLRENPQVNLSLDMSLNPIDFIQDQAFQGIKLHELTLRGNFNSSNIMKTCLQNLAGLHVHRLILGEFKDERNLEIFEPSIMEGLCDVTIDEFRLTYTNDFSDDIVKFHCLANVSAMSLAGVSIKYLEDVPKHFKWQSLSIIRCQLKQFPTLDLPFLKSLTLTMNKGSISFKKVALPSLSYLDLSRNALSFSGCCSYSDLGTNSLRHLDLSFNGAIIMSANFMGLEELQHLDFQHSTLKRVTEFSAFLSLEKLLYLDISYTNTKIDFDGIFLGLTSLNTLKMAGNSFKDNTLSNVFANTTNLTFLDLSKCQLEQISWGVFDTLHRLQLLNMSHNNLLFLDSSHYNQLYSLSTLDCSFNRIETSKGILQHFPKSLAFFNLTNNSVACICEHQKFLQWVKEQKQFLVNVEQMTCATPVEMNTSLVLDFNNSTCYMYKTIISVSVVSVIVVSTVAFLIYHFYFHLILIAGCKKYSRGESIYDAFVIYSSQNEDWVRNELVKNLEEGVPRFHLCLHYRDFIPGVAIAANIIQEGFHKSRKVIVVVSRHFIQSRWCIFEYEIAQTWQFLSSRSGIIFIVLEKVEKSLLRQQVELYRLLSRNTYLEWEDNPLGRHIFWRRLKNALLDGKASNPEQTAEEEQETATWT

| Compound | inhibition at 10 µM (RAW264.7 [1]) [%] | inhibition at 20 µM (RAW264.7 [2]) [%] | also measured |
| --- | --- | --- | --- |
| Cc1ccc(/C=C/Cn2cnc3c(N)nc(Cl)nc32)cc1 | 11.9 | 11.2 |  |
| CNc1ncnc2c1ncn2C/C=C/c1ccc(F)cc1 | 0.97 | 2.9 |  |
| Fc1ccc(/C=C/Cn2cnc3c(Cl)ncnc32)cc1 | 11.6 | 30.2 |  |
| CNc1nc(Cl)nc2c1ncn2CC1CC1c1ccc(F)cc1 (stereo not given) | 11.2 | 11.9 |  |
| CNc1ncnc2c1ncn2C/C=C/c1ccccc1 | 19.3 | 33.4 |  |
| Nc1nc(Cl)nc2c1ncn2C/C=C/c1ccccc1 | -5.27 | 2.46 | inhibition (RAW264.7 [3]): inactive; inhibition (RAW264.7 [4]): inactive |
| Clc1ncnc2c1ncn2C/C=C/c1ccccc1 | 15.1 | 14.8 |  |
| ONc1nc(Cl)nc2c1ncn2C/C=C/c1ccc(F)cc1 | 4.59 | 17.6 |  |
| Cc1ccc(/C=C/Cn2cnc3c(Cl)ncnc32)cc1 | 13.5 | 12.1 |  |
| Cc1ccc(/C=C/Cn2cnc3c(F)nc(F)nc32)cc1 | 5.88 | 12.1 |  |
| Nc1nc(Cl)nc2c1ncn2C/C=C/c1ccc(F)cc1 | 13.9 | 24.1 |  |
| Cc1ccc(/C=C/Cn2cnc3c(Cl)nc(F)nc32)cc1 | 31.1 | 60.5 |  |
| Fc1ccc(/C=C/Cn2cnc3c(Cl)nc(Cl)nc32)cc1 | 29.3 | 40.5 |  |
| Oc1ccc(/C=C/c2cc(O)cc(O)c2)cc1 [RESVERATROL] | 26.6 | 38.6 | Activity (RAW264.7 [5]): Non-Toxic; Activity (HEK-293T [6]): Non-Toxic; IC50 (RAW264.7 [4]): 26.4 µM |
| Nc1nc(Cl)nc2c1ncn2CC1CC1c1ccc(F)cc1 (stereo not given) | -6.22 | 1.56 | inhibition (RAW264.7 [3]): inactive; inhibition (RAW264.7 [4]): inactive |
| CNc1ncnc2c1ncn2C/C=C/c1ccc(C)cc1 | -7 | -15.7 | inhibition (RAW264.7 [3]): inactive; inhibition (RAW264.7 [4]): inactive |
| Cc1ccc(/C=C/Cn2cnc3c(Cl)nc(Cl)nc32)cc1 | 31.9 | 60.4 | inhibition (RAW264.7 [7]): Active; Activity (Mus musculus [8]): Active; inhibition (RAW264.7 [9]): Active; Activity (RAW264.7 [5]): Non-Toxic; Activity (HEK-293T [6]): Non-Toxic; Activity (RAW264.7 [10]): Active; Activity (Mus musculus [11]): Active; Activity (Mus musculus [12]): Active; Activity (Mus musculus [13]): Active; inhibition (HEK-293T [14]): Active; inhibition [15]: Active; Activity (Mus musculus [16]): Active; IC50 (RAW264.7 [4]): 6.4 µM; inhibition (RAW264.7 [17]): Active; Activity (RAW264.7 [18]): Active; inhibition (RAW264.7 [19]): Active |
| CNc1nc(Cl)nc2c1ncn2C/C=C/c1ccc(C)cc1 | 28.4 | 34.6 |  |
| Cc1ccc(/C=C/Cn2cnc3c(NO)nc(Cl)nc32)cc1 | 36.8 | 40.9 |  |
| Nc1ncnc2c1ncn2C/C=C/c1ccc(F)cc1 | -17.1 | -19.3 | inhibition (RAW264.7 [3]): inactive; inhibition (RAW264.7 [4]): inactive |
| Clc1nc(Cl)c2ncn(C/C=C/c3ccccc3)c2n1 | 22.2 | 34.7 |  |
| CNc1nc(Cl)nc2c1ncn2C/C=C/c1ccc(F)cc1 | 28.2 | 36.5 |  |
| ONc1nc(Cl)nc2c1ncn2C/C=C/c1ccccc1 | 57.4 | 51.2 |  |
| Fc1ccc(C2CC2Cn2cnc3c(Cl)nc(Cl)nc32)cc1 (stereo not given) | 4.11 | 17.1 |  |
| CNc1nc(Cl)nc2c1ncn2C/C=C/c1ccccc1 | 26.8 | 34.7 |  |
| Nc1ncnc2c1ncn2C/C=C/c1ccccc1 | -3.38 | -13.3 | inhibition (RAW264.7 [3]): inactive; inhibition (RAW264.7 [4]): inactive |
| Cc1ccc(/C=C/Cn2cnc3c(N)ncnc32)cc1 | 0.48 | -7.73 | inhibition (RAW264.7 [3]): inactive; inhibition (RAW264.7 [4]): inactive |
